# Published values gathered from unrelated publications.
# Compare with care: the assays were run in different laboratories.
# Read-out: cell growth or viability
Structure (SMILES),cell line,assay,conditions,measurement,value
CC[C@@H](C)[C@H](N)C(=O)N1Cc2ccccc2C1,HEK-293T,ATP luminescence,60 µM,viability,73%
O=C(NCCc1c[nH]c2ccc(F)cc12)c1cc2[nH]ccc2cc1Cl,HEK-293T,,"100 µM, 24 h",viability,< 50%
COc1cc2c(cc1OCc1ccccc1F)C1Cc3c(n(CO)c4ccccc34)CN1CC2 (stereo not drawn),HepG2,,"20 µM, 24 h",viability,83.6%
CCOP(=O)(OCC)[C@@H]1C[C@H](n2cc(Cn3ccc(=O)[nH]c3=O)nn2)ON1C (racemic),human T-lymphocyte,,72 h,CC50,> 250 µM
CCCCCCn1c(-c2cccc(Cl)c2)n[nH]c1=S,HepG2,resazurin,"100 µM, 24 h",viability,75%
N[C@@H](CC(=O)N1CCN(C(c2ccc(F)cc2)c2ccc(F)cc2)CC1)C(=O)N1Cc2ccccc2C1,HEK-293T,ATP luminescence,60 µM,viability,41%
COc1cc2c(cc1O)[C@@H](Cc1ccc(O)cc1)[N+](C)(C)CC2,Huh-7,MTT,,CC50,> 318 µM
CCOP(=O)(OCC)[C@@H]1C[C@@H](n2cc(Cn3cc(C)c(=O)[nH]c3=O)nn2)ON1C (racemic),human T-lymphocyte,,72 h,CC50,> 250 µM
NC1CCC(CC2CCC(NC(=O)c3cc4[nH]ccc4cc3Cl)CC2)CC1 (stereo not drawn),HEK-293T,,"100 µM, 24 h",viability,< 50%
COc1ccc2c(c1)c1c(n2CO)CN2CCc3cc(OC)c(OCc4ccc(F)cc4)cc3C2C1 (stereo not drawn),HepG2,,"10 µM, 24 h",viability,104%
COc1ccc(CCN2CCC(Nc3nc4ccccc4n3Cc3ccc(F)cc3)CC2)cc1,HepG2,resazurin,"50 µM, 24 h",viability,20%
CCOP(=O)(OCC)[C@@H]1C[C@@H](n2cc(-c3ccc(F)cc3F)nn2)ON1C (racemic),human T-lymphocyte,,72 h,CC50,≥ 250 µM
